Experiments:
Rattus norvegicus = experiment: Carrageenan paw edema index (CPE index) as ratio of the reduction in paw volume relative to tebufelone at a po (peroral) dose of 50 mg/kg.; assay type: functional
Mus musculus [1] = experiment: % reduction in phenylquinone-induced abdominal constriction (PAC) at po (peroral) dose of 70 mg/kg in mice; assay type: functional, Abdomen
[2] = target: T1, Prostaglandin G/H synthase 2 (Homo sapiens, UniProt P35354)
T1 sequence (P35354 whole entry): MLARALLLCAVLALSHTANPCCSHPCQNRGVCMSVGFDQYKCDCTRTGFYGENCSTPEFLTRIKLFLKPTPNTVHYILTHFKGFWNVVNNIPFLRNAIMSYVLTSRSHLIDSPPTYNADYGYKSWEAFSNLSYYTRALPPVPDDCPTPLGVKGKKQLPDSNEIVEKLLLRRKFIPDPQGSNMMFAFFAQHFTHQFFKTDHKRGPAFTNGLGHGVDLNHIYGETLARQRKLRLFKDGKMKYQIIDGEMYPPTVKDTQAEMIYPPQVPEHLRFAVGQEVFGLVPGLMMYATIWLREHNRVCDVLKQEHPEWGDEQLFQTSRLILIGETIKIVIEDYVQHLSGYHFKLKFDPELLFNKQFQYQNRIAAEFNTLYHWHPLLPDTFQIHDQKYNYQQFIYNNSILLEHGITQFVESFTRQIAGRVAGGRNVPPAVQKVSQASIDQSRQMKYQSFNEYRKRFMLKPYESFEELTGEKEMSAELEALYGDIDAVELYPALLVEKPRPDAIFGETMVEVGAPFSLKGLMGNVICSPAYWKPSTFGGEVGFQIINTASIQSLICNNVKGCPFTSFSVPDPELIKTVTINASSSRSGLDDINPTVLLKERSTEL

[3] = target: T2, Prostaglandin G/H synthase 1 (Homo sapiens, UniProt P23219); experiment: Concentration (in uM) to inhibit 50% of Prostaglandin G/H synthase 1 (COX-1) and is expressed in IC50.
Method in brief: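 Human platelet microsomal fraction as enzyme, stored at -70 °C. Run 5 min at 37 °C, started by enzyme, stopped with HCl. PGF2α read by EIA, duplicates. IC50 taken from the percent-inhibition versus concentration curve.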

[4] = target: T2, Prostaglandin G/H synthase 1; experiment: Tested for selectivity for inhibition of human platelet derived COX-1 and recombinant human COX-2
Method in brief: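 COX-1 was microsomes from human platelet concentrate and COX-2 was a sonicated lysate of Sf9 cells infected with baculovirus carrying human COX-2 cDNA. Each enzyme was added to AA (33 µM) and SnCl2 (0.5 mg/mL) in 50 mM Tris-HCl pH 7.5 and run 5 min at 37 °C, then stopped with HCl. PGF2α was measured by EIA, in duplicate. The value is IC50 COX-1/IC50 COX-2.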

[5] = target: Arachidonate 5-lipoxygenase (Rattus norvegicus); experiment: The compound was tested for the concentration (in uM) to inhibit 50% of 5-Lipoxygenase (5-LOX) and is expressed in IC50.
Mus musculus [6] = species on record: Mus musculus; experiment: The compound was tested for the concentration to inhibit 50% of phenylquinone-induced abdominal constriction (PAC).; assay type: functional; conditions: Abdomen
Mus musculus [7] = experiment: Compound was tested for % reduction in phenylquinone-induced abdominal constriction (PAC) at po (peroral) dose of 70 mg/kg in mice; assay type: functional; conditions: Abdomen

T2 sequence (P23219 whole entry): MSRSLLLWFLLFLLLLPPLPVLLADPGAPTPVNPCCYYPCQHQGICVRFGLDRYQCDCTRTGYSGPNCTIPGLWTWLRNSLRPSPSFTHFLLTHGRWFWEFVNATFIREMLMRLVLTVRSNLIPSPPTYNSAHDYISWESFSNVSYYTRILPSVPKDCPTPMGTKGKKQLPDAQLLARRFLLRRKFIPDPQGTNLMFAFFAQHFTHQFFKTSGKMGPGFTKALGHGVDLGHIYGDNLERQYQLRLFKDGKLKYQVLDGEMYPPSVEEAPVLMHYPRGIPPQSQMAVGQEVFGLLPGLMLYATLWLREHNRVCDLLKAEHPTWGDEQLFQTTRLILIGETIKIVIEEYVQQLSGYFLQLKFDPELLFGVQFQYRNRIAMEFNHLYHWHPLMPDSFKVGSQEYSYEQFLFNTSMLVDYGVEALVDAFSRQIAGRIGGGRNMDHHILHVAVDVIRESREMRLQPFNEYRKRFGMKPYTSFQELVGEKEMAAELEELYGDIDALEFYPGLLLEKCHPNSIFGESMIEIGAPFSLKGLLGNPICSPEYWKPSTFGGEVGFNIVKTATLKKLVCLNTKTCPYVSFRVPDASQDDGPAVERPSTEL

| SMILES | CPE index (Rattus norvegicus) | IC50 [2] | IC50 [3] | further results |
| --- | --- | --- | --- | --- |
| CC(O)c1cc(C(C)(C)C)c2c(c1)C(C)(C)CO2 (centres undefined) | 0 | – | – | – |
| CC(C)(C)c1cc(C(=O)C2CC2)cc2c1OCC2(C)C | 0.67 | – | – | Reduction (Mus musculus [1]): 85% |
| CC(=O)OCC(=O)c1cc(C(C)(C)C)c2c(c1)C(C)(C)CO2 | 0.21 | – | – | – |
| COCCOCC(=O)c1cc(C(C)(C)C)c2c(c1)C(C)(C)CO2 | 0.52 | – | – | – |
| CC(C)CCCC(=O)c1cc(C(C)(C)C)c2c(c1)C(C)(C)CO2 | 0.36 | 4500 nM | 15000 nM | Selectivity [4]: 3.3; IC50 [5]: 15000 nM |
| C[S+]([O-])CC(=O)c1cc(C(C)(C)C)c2c(c1)C(C)(C)CO2 (centres undefined) | 1.01 | – | – | ED50 (Mus musculus [6]): 20 mg/kg |
| CC(C)(C)c1cc(C(=O)CS(=O)(=O)CC2CC2)cc2c1OCC2(C)C | 0 | 2000 nM | 5000 nM | Selectivity [4]: 2.5 |
| CC(C)C(=O)c1cc(C(C)(C)C)c2c(c1)C(C)(C)CO2 | 1.25 | – | – | ED50 (Mus musculus [6]): 22 mg/kg |
| CCCCC(=O)c1cc(C(C)(C)C)c2c(c1)C(C)(C)CO2 | – | 40 nM | 2000 nM | – |
| CC(C)(C)c1cccc2c1OCC2(C)C | 0.31 | – | – | – |
| CC(C)(C)c1cc(C(=O)C2CCCC2)cc2c1OCC2(C)C | 0.65 | – | – | Reduction (Mus musculus [1]): 56% |
| CC(=O)c1cc(C(C)(C)C)c2c(c1)C(C)(C)CO2 | 0.92 | – | – | Reduction (Mus musculus [1]): 78% |
| CSCCC(=O)c1cc(C(C)(C)C)c2c(c1)C(C)(C)CO2 | 0.7 | – | – | – |
| CN(C)CCC(=O)c1cc(C(C)(C)C)c2c(c1)C(C)(C)CO2 | 0.32 | – | – | – |
| CC(C)(C)c1cc(C(=O)CS(C)(=O)=O)cc2c1OCC2(C)C | 0 | – | – | – |
| CC(=O)SCC(=O)c1cc(C(C)(C)C)c2c(c1)C(C)(C)CO2 | 0.95 | – | – | Reduction (Mus musculus [1]): 64% |
| CC(C)(C)c1cc(C(=O)CCC2CC2)cc2c1OCC2(C)C | 0.18 | – | – | Reduction (Mus musculus [1]): 58% |
| C#CCCCC(=O)c1cc(C(C)(C)C)c(O)c(C(C)(C)C)c1 [TEBUFELONE] | – | 100 nM | 250 nM | – |

| SMILES | CPE index (Rattus norvegicus) | IC50 [2] | IC50 [3] | further results |
| --- | --- | --- | --- | --- |
| CC(C)=CC(=O)c1cc(C(C)(C)C)c2c(c1)C(C)(C)CO2 | 1.22 | – | – | Reduction (Mus musculus [1]): 50% |
| CCC(=O)c1cc(C(C)(C)C)c2c(c1)C(C)(C)CO2 | 1.14 | – | – | ED50 (Mus musculus [6]): 20 mg/kg |
| CC(C)(C)C(=O)c1cc(C(C)(C)C)c2c(c1)C(C)(C)CO2 | 0.3 | – | – | – |
| CC(C)(C)c1cc(C(=O)c2ccccc2)cc2c1OCC2(C)C | – | 7 nM | 150 nM | Reduction (Mus musculus [1]): 34% |
| CC(C)(C)c1cc(C(=O)c2ccccc2Cl)cc2c1OCC2(C)C | 0 | – | – | – |
| CCCC(=O)c1cc(C(C)(C)C)c2c(c1)C(C)(C)CO2 | – | 95 nM | 95 nM | Reduction (Mus musculus [1]): 85% |
| CC(C)(C)c1cc(C(=O)C[S+]([O-])CC2CC2)cc2c1OCC2(C)C (centres undefined) | 0.04 | 4000 nM | 20000 nM | Selectivity [4]: 5 |
| CSCC(=O)c1cc(C(C)(C)C)c2c(c1)C(C)(C)CO2 | 1.77 | – | – | Reduction (Mus musculus [1]): 35% |
| CC(C)(C)c1cc(C(=O)c2ccc(F)cc2)cc2c1OCC2(C)C | 0.52 | – | – | – |
| CC(C)(C)c1cc(C(=O)C2CCCCC2)cc2c1OCC2(C)C | 0.36 | – | – | – |
| CC(C)(C)c1cc(C(=O)CSCC2CC2)cc2c1OCC2(C)C | 0.62 | 400 nM | 650 nM | Selectivity [4]: 1.6; Reduction (Mus musculus [1]): 54% |
| CC(C)(C)c1cc(C(=O)CC2CC2)cc2c1OCC2(C)C | 1.06 | – | – | – |
| CCCCCC(=O)c1cc(C(C)(C)C)c2c(c1)C(C)(C)CO2 | 0.4 | 90 nM | > 10000 nM | Selectivity [4]: > 111 |
| CC(C)(C)c1cc(C(=O)/C=C/CC2CC2)cc2c1OCC2(C)C | 0.18 | 250 nM | 800 nM | – |
| CC(C)(C)c1cc(C(=O)CCCC2CC2)cc2c1OCC2(C)C | – | 220 nM | 7000 nM | – |
| CC(C)(Cl)CC(=O)c1cc(C(C)(C)C)c2c(c1)C(C)(C)CO2 | 1.2 | 100 nM | 1000 nM | ED50 (Mus musculus [7]): 16 mg/kg; IC50 [5]: 8000 nM |
| C#CCCCC(=O)c1cc(C(C)(C)C)c2c(c1)C(C)(C)CO2 | – | 15 nM | 60 nM | – |
| CN(CC(=O)c1cc(C(C)(C)C)c2c(c1)C(C)(C)CO2)CC1CC1 | 0.38 | 2500 nM | 30000 nM | – |

From ChEMBL document CHEMBL1131314, “New cyclooxygenase-2/5-lipoxygenase inhibitors. 1. 7-tert-buty1-2,3-dihydro-3,3-dimethylbenzofuran derivatives as gastrointestinal safe antiinflammatory and analgesic agents: discovery and variation of the 5-keto substituent” (J Med Chem, 1998)
